Laboratory results: ChEMBL document CHEMBL3526081 (Drug Metab Dispos, 2011)

test system: Liver microsome; test: Retention time in Sprague-Dawley rat liver microsomes treated with 100 uM cinobufagin at 37 degC after 30 mins by UFLC-DAD-ESI-MS analysis; format: ADME; details: 0.5 h
In short: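 Male Sprague-Dawley rat microsomes (0.3 mg/ml) were incubated with CB (100 µM) at 37°C for 30 min, with and without NADPH-generating system. Separation was on an ODS column at 40°C using an acetonitrile/0.5% formic acid water gradient at 0.4 ml/min, with DAD detection at 294 nm plus ESI-MS.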

Compound | Retention_time [min]
C[C@]12CC[C@@H](O)C[C@H]1CC[C@@H]1[C@@H]2CC[C@]2(C)[C@@H](c3ccc(=O)oc3)[C@@H](O)[C@H]3O[C@]132 | 8.32
CC(=O)O[C@H]1[C@H]2O[C@]23[C@@H]2CC[C@@H]4C[C@H](O)CC[C@]4(C)[C@H]2CC[C@]3(C)[C@H]1c1ccc(=O)oc1 | 10.59
C[C@]12CC[C@H](O)C[C@H]1CC[C@@H]1[C@@H]2CC[C@]2(C)[C@@H](c3ccc(=O)oc3)[C@@H](O)[C@H]3O[C@]132 [DESACETYLCINOBUFAGIN] | 6.95
